From ChEMBL document CHEMBL4304743, “Discovery of ( E)- N1-(3-Fluorophenyl)- N3-(3-(2-(pyridin-2-yl)vinyl)-1 H-indazol-6-yl)malonamide (CHMFL-KIT-033) as a Novel c-KIT T670I Mutant Selective Kinase Inhibitor for Gastrointestinal Stromal Tumors (GISTs)” (J Med Chem, 2019) come the findings set out here.

Broadly, the MRT inf is a mean duration of stay, worked out from the concentration-time curve. A word on the EC50: it is the concentration at which the effect is half-maximal. In general, half-life refers to the time in which the quantity being followed falls by half. What is called IC50 is the point on the concentration scale where inhibition reaches its midpoint.

The subject of data set [1] is Mast/stem cell growth factor receptor Kit (Homo sapiens), P10721 [L576P]. In words: Binding affinity to human partial length c-KIT L576P mutant (Y545 to D952 residues) expressed in bacterial expression system assessed as enzyme remaining activity at 1 uM by Kinomescan method relative to control. An outline of the steps: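 KINOMEscan binding profile (DiscoverX) run at 1 μM against a panel of 468 kinases and mutants. Read-out is percent of control (%Ctrl) remaining bound.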

Data set [2] in a line: MRT (0 to infinity) in mouse at 1 mg/kg, iv measured after 2 to 720 mins by LC-tandem mass spectrometry analysis. Particulars: in vivo. The data set is classed as ADME, organism-based.
Data set [3] is described as follows: Antitumor activity against human GIST5R cells xenografted in nude mouse assessed as tumor weight at 50 mg/kg, po administered […] via gavage for 28 days (reference value: 0.59g). The data set is classed as functional. An outline of the steps: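 Female nu/nu mice (5 weeks old) given subcutaneous right-flank GIST-5R cells in Matrigel. Dosing began at tumors of 200-400 mm3; randomized, 4 mice per group. Daily oral dosing (QD) at 25, 50 or 100 mg/kg in 0.5% methylcellulose/0.4% Tween80, or vehicle alone, for 28 days. Body weight and tumor volume, (W²×L)/2, measured daily; mean±SEM.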
Background: A xenograft is tissue or cells of one species grown in another, often human tumour cells in immunodeficient mice.

The subject of a further data set is GISTT1. In words: Induction of apoptosis in human GISTT1 cells harboring c-KIT 560 to 578 deletion mutant assessed as increase in cleaved caspase level after 24 hrs by Western blot analysis. The data set is classed as functional, cell-based. In general terms: In western blotting, separated proteins are transferred to a membrane and probed.
Data set [4] in a line: MRT (0 to infinity) in Sprague-Dawley rat at 10 mg/kg, po measured after 5 to 720 mins by LC-tandem mass spectrometry analysis. Type of data set: ADME, organism-based. The following applies: in vivo. An outline of the steps: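 Male Sprague–Dawley rats (190-210 g), fasted 12 h, given 1 mg/kg i.v. or 10 mg/kg p.o. in DMSO/5% glucose water (1:9). Blood sampled at 2–720 min (i.v.) or 5–720 min (p.o.). Plasma proteins precipitated with methanol using caffeine internal standard, then LC-MS/MS. Noncompartmental analysis; F = AUC0-∞ ratio corrected for dose; triplicate ±SD.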

The nature of data set [5]: Apparent volume of distribution in Sprague-Dawley rat at 10 mg/kg, po measured after 5 to 720 mins by LC-tandem mass spectrometry analysis. Type of data set: ADME, organism-based. The following applies: in vivo. An outline of the steps:
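Male Sprague-Dawley rats (190-210 g), fasted 12 h, randomized into two groups: 1 mg/kg i.v. or 10 mg/kg p.o., both formulated in 10% DMSO/90% of 5% glucose water. Blood sampled at 2-720 min (i.v.) or 5-720 min (p.o.). Plasma protein-precipitated with methanol, caffeine internal standard, LC-MS/MS. Noncompartmental analysis; triplicate, ±SD.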

Data set [6] in a line: Apparent volume of distribution in mouse at 10 mg/kg, po measured after 5 to 720 mins by LC-tandem mass spectrometry analysis. Particulars: in vivo. Type of data set: ADME, organism-based. The method, boiled down:
(§1)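 Mice dosed 1 mg/kg i.v. or 10 mg/kg p.o.; plasma drug levels by LC-MS/MS, parameters by noncompartmental analysis; values not from triplicate testing.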

In data set [7] the test system is Mast/stem cell growth factor receptor Kit (Homo sapiens), P10721 [UNDEFINED MUTATION]. Kind of data set: Inhibition of c-KIT 560 to 578 deletion/T670I double mutant in human GIST5R cells assessed as reduction in AKT phosphorylation at S473 residue at 0.1 uM to 3 uM after 1 hr by Western blot analysis. Type of data set: cell-based. An outline of the steps:
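Serial compound dilutions applied for 1 h to GIST-T1, GIST-T1-T670I (CRISPR/Cas9 T670I knock-in, clone confirmed by Sanger sequencing) or GIST-5R cells in DMEM with 10% FBS. Cells then lysed and phospho-proteins detected by standard Western blotting.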

The target in data set [8] is Casein kinase I isoform alpha (Homo sapiens, UniProt P48729). Kind of data set: Binding affinity to wild-type human partial length CSNK1A1 (M1 to L301 residues) expressed in mammalian expression system assessed as enzyme remaining activity at 1 uM by Kinomescan assay relative to control. An outline of the steps: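 KINOMEscan competition binding panel of 468 kinases and mutants, compound at 1 μM; binding reported as percent of control.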
Sequence of Casein kinase I isoform alpha (P48729 2-337 limits assumed): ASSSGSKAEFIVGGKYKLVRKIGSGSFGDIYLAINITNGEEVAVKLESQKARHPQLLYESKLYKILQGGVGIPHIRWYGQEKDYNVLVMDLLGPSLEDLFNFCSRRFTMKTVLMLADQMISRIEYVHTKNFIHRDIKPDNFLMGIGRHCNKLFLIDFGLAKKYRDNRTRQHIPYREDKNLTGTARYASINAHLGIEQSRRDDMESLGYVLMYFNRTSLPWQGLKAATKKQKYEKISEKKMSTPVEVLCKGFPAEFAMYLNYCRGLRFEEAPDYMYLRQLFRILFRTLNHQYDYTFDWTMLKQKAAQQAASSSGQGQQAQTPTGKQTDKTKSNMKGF

Data set [9] deals with T1, Mast/stem cell growth factor receptor Kit (Homo sapiens, UniProt P10721). In words: Inhibition of TEL fused wild type c-KIT (unknown origin) transfected in mouse BaF3 cells assessed as reduction in phosphorylation at Y719 residue after 2 hrs by Western blot analysis. The data set is classed as cell-based.
T1 sequence (P10721 whole entry, the tested form may be a part): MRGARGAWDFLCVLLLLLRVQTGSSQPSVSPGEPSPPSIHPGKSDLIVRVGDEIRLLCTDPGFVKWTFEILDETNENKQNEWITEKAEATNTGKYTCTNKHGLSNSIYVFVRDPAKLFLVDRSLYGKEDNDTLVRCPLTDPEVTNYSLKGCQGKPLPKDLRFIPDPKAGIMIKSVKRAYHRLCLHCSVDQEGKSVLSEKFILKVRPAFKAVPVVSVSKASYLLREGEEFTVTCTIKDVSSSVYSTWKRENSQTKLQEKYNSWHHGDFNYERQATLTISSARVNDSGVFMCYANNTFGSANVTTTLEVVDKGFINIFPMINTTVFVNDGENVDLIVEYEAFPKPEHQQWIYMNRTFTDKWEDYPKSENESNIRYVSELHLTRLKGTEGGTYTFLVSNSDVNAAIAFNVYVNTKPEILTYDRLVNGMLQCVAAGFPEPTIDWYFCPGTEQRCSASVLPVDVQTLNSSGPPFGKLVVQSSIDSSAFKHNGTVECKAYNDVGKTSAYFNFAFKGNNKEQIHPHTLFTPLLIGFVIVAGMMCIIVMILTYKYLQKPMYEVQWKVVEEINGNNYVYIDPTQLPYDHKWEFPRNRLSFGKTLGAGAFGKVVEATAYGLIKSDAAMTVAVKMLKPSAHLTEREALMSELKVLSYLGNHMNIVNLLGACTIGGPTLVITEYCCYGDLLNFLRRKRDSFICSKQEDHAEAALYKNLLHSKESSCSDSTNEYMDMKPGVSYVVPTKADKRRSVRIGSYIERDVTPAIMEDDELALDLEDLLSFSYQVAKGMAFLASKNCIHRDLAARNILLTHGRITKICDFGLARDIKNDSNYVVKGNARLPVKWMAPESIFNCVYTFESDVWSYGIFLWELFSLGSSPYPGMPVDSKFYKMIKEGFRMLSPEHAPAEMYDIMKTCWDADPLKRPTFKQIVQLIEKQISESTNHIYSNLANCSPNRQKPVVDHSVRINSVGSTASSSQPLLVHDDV
In a further data set the test system is Mus musculus. In words: Inhibition of ERK phosphorylation at T202/Y204 residue in tumor of human GIST5R cells xenografted in nude mouse at 100 mg/kg, po administered as single dose and measured at 2 hrs. The data set is classed as functional, organism-based. An outline of the steps: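 Female nu/nu mice bearing subcutaneous GIST-5R tumors (cells in Matrigel, right flank) given one oral dose of 100 mg/kg in 0.5% methylcellulose/0.4% Tween80. Tumors collected over a 2 h time course. p-c-KIT, p-ERK and p-AKT measured alongside plasma drug levels.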

The nature of data set [10]: Half-life in mouse at 1 mg/kg, iv measured after 2 to 720 mins by LC-tandem mass spectrometry analysis. Particulars: in vivo. The data set is classed as ADME, organism-based. The method, boiled down: as §1
Data set [11] concerns the target T1, Mast/stem cell growth factor receptor Kit. In words: Inhibition of wild type c-KIT phosphorylation at Y823 residue in human COLO320DM cells after 2 hrs by Western blot analysis. Type of data set: cell-based.
Data set [12] concerns the target Platelet-derived growth factor receptor alpha (Homo sapiens, UniProt P16234). In words: Inhibition of wild-type human partial length PDGFRA (V575 to D1002 residues) expressed in mammalian expression system after 1 hr by Z-LYTE assay.
Data set [13] deals with Macrophage colony-stimulating factor 1 receptor (Homo sapiens, UniProt P07333). In words: Inhibition of wild-type human partial length CSF1R (I564 to S939 residues) expressed in bacterial expression system after 1 hr by Z-LYTE assay.
Sequence of Macrophage colony-stimulating factor 1 receptor (P07333 whole entry, the tested form may be a part): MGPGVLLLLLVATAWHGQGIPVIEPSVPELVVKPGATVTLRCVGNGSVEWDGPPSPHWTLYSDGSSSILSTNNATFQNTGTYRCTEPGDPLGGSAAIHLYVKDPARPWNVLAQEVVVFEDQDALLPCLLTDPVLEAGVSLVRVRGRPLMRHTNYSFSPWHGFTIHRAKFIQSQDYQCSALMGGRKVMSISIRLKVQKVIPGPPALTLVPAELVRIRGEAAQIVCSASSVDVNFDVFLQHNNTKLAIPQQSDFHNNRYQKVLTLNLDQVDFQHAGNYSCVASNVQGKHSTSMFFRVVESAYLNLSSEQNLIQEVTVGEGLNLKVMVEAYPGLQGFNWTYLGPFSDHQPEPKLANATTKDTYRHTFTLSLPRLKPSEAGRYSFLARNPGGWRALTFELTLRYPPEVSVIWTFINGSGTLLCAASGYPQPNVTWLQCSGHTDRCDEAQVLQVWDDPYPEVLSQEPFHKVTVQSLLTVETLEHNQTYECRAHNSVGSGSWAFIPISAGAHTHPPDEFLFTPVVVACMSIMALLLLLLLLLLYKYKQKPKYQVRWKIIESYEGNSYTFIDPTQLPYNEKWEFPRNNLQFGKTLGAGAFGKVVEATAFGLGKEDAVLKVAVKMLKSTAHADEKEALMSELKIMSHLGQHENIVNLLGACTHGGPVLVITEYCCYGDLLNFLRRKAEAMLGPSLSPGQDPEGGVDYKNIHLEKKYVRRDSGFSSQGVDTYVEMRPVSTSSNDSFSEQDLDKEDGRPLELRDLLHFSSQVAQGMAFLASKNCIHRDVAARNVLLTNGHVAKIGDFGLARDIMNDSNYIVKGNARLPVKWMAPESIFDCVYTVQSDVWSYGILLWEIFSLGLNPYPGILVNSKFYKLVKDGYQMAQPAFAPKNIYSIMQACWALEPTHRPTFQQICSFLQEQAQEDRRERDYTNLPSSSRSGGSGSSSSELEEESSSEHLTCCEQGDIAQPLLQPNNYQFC
A short description of data set [14]: Apparent clearance in mouse at 1 mg/kg, iv measured after 2 to 720 mins by LC-tandem mass spectrometry analysis. Particulars: in vivo, read-out: CL(app) (converted). The data set is classed as ADME, organism-based. The method, boiled down: as §1
Data set [15] is described as follows: Drug level in plasma of nude mouse xenograted with human GIST5R cells at 100 mg/kg, po administered as single dose and measured at 4 hrs. The following applies: in vivo. The data set is classed as ADME, organism-based. An outline of the steps:
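GIST-5R xenograft nu/nu mice given a single 100 mg/kg oral dose; plasma drug concentration followed over a time course alongside tumor p-c-KIT, p-ERK and p-AKT.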

Data set [16] addresses Platelet-derived growth factor receptor beta (Homo sapiens, UniProt P09619). In words: Inhibition of wild-type human partial length PDGFRB (V582 to Y1009 residues) expressed in bacterial expression system after 1 hr by Z-LYTE assay.
Data set [17] can be described thus: Selectivity ratio, ratio of inhibition of wild type TEL fused c-KIT (unknown origin) transfected in mouse BAF3 cells assessed as growth inhibition to inhibition of TEL fused c-KIT T670I mutant (unknown origin) transfected in mouse BAF3 cells assessed as growth inhibition. The arrangement: species or system Homo sapiens. The method, boiled down: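 IL-3 independent BaF3 cells stably expressing tel-c-KIT wt or tel-c-KIT T670I, grown in RPMI 1640 with 10% FBS, 2% L-glutamine, 37 °C, 5% CO2. Suspension cells at 1.5 to 5 × 10^4 cells/mL mixed with serial compound dilutions and incubated 72 h. Viability read by CCK-8 absorbance at 450 nm, normalized to DMSO; GI50 from curve fit. Selectivity is wt GI50 over T670I GI50.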

Active and inactive are the calls of the source. The calls are words filed in the database; no cut-off is given here.

Sequence of Mast/stem cell growth factor receptor Kit (Homo sapiens), P10721 [UNDEFINED MUTATION] (P10721 whole entry, looked up, stated change not applied): as the sequence (P10721 whole entry, the tested form may be a part) above
Sequence of Mast/stem cell growth factor receptor Kit (Homo sapiens), P10721 [L576P] (P10721 whole entry L576P, the tested form may be a part): as the sequence (P10721 whole entry, the tested form may be a part) above, with L576P counted along it
Sequence of Platelet-derived growth factor receptor alpha (P16234 whole entry, the tested form may be a part): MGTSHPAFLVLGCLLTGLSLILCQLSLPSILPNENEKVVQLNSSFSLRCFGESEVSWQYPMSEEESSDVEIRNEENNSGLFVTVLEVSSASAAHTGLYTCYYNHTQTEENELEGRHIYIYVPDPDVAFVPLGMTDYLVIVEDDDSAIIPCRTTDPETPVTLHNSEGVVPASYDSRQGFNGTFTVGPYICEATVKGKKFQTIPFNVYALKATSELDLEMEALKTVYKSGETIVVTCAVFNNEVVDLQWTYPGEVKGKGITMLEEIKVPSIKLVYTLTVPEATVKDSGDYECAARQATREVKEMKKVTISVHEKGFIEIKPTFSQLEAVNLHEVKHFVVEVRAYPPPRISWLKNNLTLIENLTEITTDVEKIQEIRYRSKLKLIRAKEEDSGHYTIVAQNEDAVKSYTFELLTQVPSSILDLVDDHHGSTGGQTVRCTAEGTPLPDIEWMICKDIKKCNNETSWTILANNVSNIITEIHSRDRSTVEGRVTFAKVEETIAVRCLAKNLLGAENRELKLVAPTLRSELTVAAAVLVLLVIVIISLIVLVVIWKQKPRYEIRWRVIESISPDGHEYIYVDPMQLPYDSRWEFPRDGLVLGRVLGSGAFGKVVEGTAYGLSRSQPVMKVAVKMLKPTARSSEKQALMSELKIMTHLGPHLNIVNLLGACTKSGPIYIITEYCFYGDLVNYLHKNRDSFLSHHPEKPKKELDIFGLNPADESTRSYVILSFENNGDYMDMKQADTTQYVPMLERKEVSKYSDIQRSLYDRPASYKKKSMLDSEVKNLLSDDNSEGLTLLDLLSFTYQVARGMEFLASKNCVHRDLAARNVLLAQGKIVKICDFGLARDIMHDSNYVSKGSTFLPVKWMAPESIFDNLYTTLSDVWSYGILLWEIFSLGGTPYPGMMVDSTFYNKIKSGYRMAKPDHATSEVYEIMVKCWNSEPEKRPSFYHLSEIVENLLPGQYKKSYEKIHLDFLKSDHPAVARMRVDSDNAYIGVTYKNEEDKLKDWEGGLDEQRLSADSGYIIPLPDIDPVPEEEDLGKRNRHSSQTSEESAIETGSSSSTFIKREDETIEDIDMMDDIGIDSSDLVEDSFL
Sequence of Platelet-derived growth factor receptor beta (P09619 whole entry, the tested form may be a part): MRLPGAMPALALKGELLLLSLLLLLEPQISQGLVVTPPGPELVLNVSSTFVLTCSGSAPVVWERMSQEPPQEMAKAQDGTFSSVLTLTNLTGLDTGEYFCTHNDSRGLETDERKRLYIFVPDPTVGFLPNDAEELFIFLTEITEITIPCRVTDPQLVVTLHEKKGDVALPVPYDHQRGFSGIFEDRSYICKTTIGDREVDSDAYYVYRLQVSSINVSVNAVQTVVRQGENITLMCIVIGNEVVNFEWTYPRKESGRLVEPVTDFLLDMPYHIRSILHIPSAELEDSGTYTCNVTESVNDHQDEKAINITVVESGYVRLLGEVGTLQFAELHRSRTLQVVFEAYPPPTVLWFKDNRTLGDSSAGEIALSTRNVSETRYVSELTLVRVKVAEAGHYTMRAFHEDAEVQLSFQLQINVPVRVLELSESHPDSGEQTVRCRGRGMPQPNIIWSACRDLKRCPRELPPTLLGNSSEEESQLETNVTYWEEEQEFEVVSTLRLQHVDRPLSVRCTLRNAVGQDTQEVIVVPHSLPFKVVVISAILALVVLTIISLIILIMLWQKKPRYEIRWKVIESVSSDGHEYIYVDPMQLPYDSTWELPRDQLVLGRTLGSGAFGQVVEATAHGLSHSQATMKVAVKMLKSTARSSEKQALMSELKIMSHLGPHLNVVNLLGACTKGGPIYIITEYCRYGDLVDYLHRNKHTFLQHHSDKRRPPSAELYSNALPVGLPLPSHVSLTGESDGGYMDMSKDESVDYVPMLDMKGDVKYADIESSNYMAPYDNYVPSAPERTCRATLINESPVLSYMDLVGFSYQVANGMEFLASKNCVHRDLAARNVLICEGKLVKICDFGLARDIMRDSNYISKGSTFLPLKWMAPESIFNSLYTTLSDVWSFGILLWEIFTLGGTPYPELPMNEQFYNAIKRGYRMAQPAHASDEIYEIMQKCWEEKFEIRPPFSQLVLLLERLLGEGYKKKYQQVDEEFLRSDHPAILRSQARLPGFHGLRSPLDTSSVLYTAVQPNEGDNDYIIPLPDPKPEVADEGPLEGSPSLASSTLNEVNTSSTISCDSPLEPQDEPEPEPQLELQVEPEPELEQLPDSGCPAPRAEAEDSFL

Take `O=C(CC(=O)Nc1ccc2c(/C=C/c3ccccn3)n[nH]c2c1)Nc1cccc(F)c1`: the Activity was under 1% in [1], 0.25 g in data set [3], “Dose-dependent effect” in the data set with GISTT1 and 0.2% in data set [8]. The results for the MRT inf in data set [2] and in data set [4] were 0.4 h and 5.4 h, respectively. Moreover, the Vz in data set [5] is 86.8 L/kg; in data set [6], 19 L/kg. Besides, the inhibition result (in data set [7]; in the data set with Mus musculus) was “Active” each time. Also, the EC50 was over 1000 nM in [9] and 2050 nM in data set [11]. For the same compound, the half-life in data set [10] was 4.9 h. The half-maximal inhibitory concentration (IC50) in data set [12] is 7780 nM; in [13], 14.2 to 14.3 nM; in data set [16], 2080 nM. Besides, in [14], the clearance was 18.3 mL/min/kg. In data set [15], the Drug uptake entry is listed as “Not Active”. Also, the RatioGI50 in data set [17] is listed as 26.
